≈ marks a conversion by molar mass, not a printed value. Calls of active or inactive are those of the source. Where only a bound is given, the exact number is not on record here.

The subject of one assay is Nannizzia gypsea. In words: Antifungal activity against Microsporum gypseum 42960 after 18 to 24 hrs by twofold broth dilution method. Format: functional. A general note: Dilution methods test growth across graded concentrations, often in twofold steps.
Assay [1] has as its system Candida albicans. In words: Antifungal activity against Candida albicans 44506 in RPMI-1640 medium after 7 days in pH 7 buffer by agar dilution method. Format: functional. Particulars: Candida albicans, 44506, 168 h.
Assay [2] deals with Candida albicans. In words: Antifungal activity against Candida albicans 44506 in RPMI-1640 medium after 18 to 24 hrs by twofold broth dilution method. Format: functional. A digest of the protocol: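 Twofold broth microdilution in RPMI-1640 (pH 7.2, unbuffered), inoculum 10^3 cells/ml. Incubated 18–24 h at 37° under 5% CO2. MIC read visually as the lowest concentration giving complete growth inhibition. Average of triplicates.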

The test system of a further assay is Escherichia coli. In words: Antibacterial activity against Escherichia coli HBOI 001 after 18 to 24 hrs by twofold broth dilution method. It counts as functional, organism-based. The procedure, abridged: (§1)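 Twofold serial dilutions in Mueller-Hinton broth supplemented with Mg2+ and Ca2+. Inoculum 10^3 cells/ml, with cell density counted by hemocytometer. Incubated 18–24 h at 37°. MIC is the lowest concentration giving complete visual inhibition of growth. Triplicate determinations, reported as the average.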

Assay [3] concerns Candida albicans. In words: Antifungal activity against Candida albicans 44506 in Sabouraud dextrose broth after 18 to 24 hrs by twofold broth dilution method. It counts as functional. A digest of the protocol: (§2)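 Inoculum 10^3 cells/ml, incubated 18–24 h at 37°. MIC read visually as the lowest concentration with complete growth inhibition. Average of triplicates.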
The subject of assay [4] is Candida albicans. In words: Antifungal activity against Candida albicans 44506 in YNBG medium after 18 to 24 hrs by twofold broth dilution method. It counts as functional. A digest of the protocol: as §2
In assay [5] the test system is Candida albicans. In words: Antifungal activity against Candida albicans 44506 in RPMI-1640 medium after 7 days in pH 8 buffer by agar dilution method. It counts as functional. Particulars: Candida albicans, 44506, 168 h.
In assay [6] the test system is Candida albicans. In words: Antifungal activity against Candida albicans 44506 in YNBG medium after 7 days in pH 5 buffer by agar dilution method. Format: functional. The settings on record: Candida albicans, 44506, 168 h.
Assay [7] relates to Candida albicans. In words: Antifungal activity against Candida albicans 44506 in YNBG medium of pH 5.4 after 7 days by agar dilution method. The settings on record: Candida albicans, 44506, 168 h. Format: functional. A general note: Agar dilution tests growth on a series of plates holding different concentrations.
Assay [8] deals with Candida albicans. In words: Antifungal activity against Candida albicans 44506 in YNBG medium after 7 days in pH 6 buffer by agar dilution method. Format: functional. The settings on record: Candida albicans, 44506, 168 h.
Assay [9] concerns Candida albicans. In words: Antifungal activity against Candida albicans 44506 in YNBG medium after 7 days in pH 7 buffer by agar dilution method. It counts as functional. Particulars: Candida albicans, 44506, 168 h.
Assay [10] concerns Candida albicans. In words: Antifungal activity against Candida albicans 44506 assessed as inhibition of U-14C-acetate incorporation into TCA precipitable material after 1 hr. It counts as functional, organism-based. The settings on record: Candida albicans, 44506, 1 h. A digest of the protocol: (§3)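 Candida grown overnight in YNBG to mid-log phase, washed with saline, and resuspended in YNB lacking the precursor under study. Compound preincubated 30 min at 37°. 14C-labelled acetate, adenine, glucose or leucine (per line) then added, with incorporation followed 60 min (linear). Stopped with ice-cold TCA, 5% final. IC50 is the concentration giving 50% inhibition versus control.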

Assay [11] deals with Candida albicans. In words: Antifungal activity against Candida albicans 44506 in RPMI-1640 medium after 7 days in pH 4 buffer by agar dilution method. Particulars: Candida albicans, 44506, 168 h. Format: functional.
Assay [12] deals with Candida albicans. In words: Antifungal activity against Candida albicans 44506 in YNBG medium after 7 days in pH 8 buffer by agar dilution method. Particulars: Candida albicans, 44506, 168 h. It counts as functional.
The test system of a further assay is Pseudomonas aeruginosa. In words: Antibacterial activity against Pseudomonas aeruginosa 27853 after 18 to 24 hrs by twofold broth dilution method. It counts as functional, organism-based. The procedure, abridged: as §1
Another assay relates to Epidermophyton floccosum. In words: Antifungal activity against Epidermophyton floccosum 25066 after 18 to 24 hrs by twofold broth dilution method. It counts as functional.
Assay [13] relates to Candida albicans. In words: Antifungal activity against Candida albicans 44506 in RPMI-1640 medium after 7 days in pH 6 buffer by agar dilution method. The settings on record: Candida albicans, 44506, 168 h. It counts as functional.
In assay [14] the test system is Candida albicans. In words: Antifungal activity against Candida albicans 44506 in RPMI-1640 medium after 7 days in pH 5 buffer by agar dilution method. Format: functional. Particulars: Candida albicans, 44506, 168 h.
Assay [15] has as its system Candida albicans. In words: Antifungal activity against Candida albicans 44506 in Sabouraud dextrose broth after 24 to 48 hrs. It counts as functional. The procedure, abridged:
(§4)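 MFC taken from the broth MIC plates: wells resuspended, and 1 µl streaked onto Sabouraud dextrose agar (Candida) or Emmon's SDA (Cryptococcus). Scored after 24–48 h at 37°. MFC is the lowest concentration killing 99% of the inoculum. Average of triplicates.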

The subject of another assay is Bacillus subtilis. In words: Antibacterial activity against Bacillus subtilis 6633 after 18 to 24 hrs by twofold broth dilution method. Format: functional. A digest of the protocol: as §1
The test system of assay [16] is Candida albicans. In words: Antifungal activity against Candida albicans 44506 assessed as inhibition of U-14C-glucose incorporation into TCA precipitable material after 1 hr. Format: functional, organism-based. Particulars: Candida albicans, 44506, 1 h. A digest of the protocol: as §3
For assay [17], the system named is Candida albicans. In words: Antifungal activity against Candida albicans 44506 assessed as inhibition of U-14C-leucine incorporation into TCA precipitable material after 1 hr. Particulars: Candida albicans, 44506, 1 h. Format: functional, organism-based. The procedure, abridged: as §3
The test system of assay [18] is Candida albicans. In words: Antifungal activity against Candida albicans 44506 assessed as inhibition of U-14C-adenine incorporation into TCA precipitable material after 1 hr. The settings on record: Candida albicans, 44506, 1 h. It counts as functional, organism-based. The procedure, abridged: as §3
Assay [19] relates to Candida albicans. In words: Antifungal activity against Candida albicans 44506 in YNBG medium after 7 days in pH 4 buffer by agar dilution method. Format: functional. The settings on record: Candida albicans, 44506, 168 h.
Assay [20] concerns Cryptococcus neoformans. In words: Antifungal activity against Cryptococcus neoformans 32045 after 48 hrs by twofold broth dilution method. It counts as functional. Particulars: Cryptococcus neoformans, 32045, 48 h. The procedure, abridged: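 Broth microdilution with twofold compound dilutions and an inoculum of 10^3 cells/ml. Incubated 48 h at 37°. MIC is the visually read lowest concentration completely inhibiting growth. Triplicate average.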

The subject of assay [21] is Scopulariopsis brevicaulis. In words: Antifungal activity against Scopulariopsis brevicaulis 36840 after 18 to 24 hrs by twofold broth dilution method. It counts as functional.
Assay [22] deals with Trichophyton mentagrophytes. In words: Antifungal activity against Trichophyton mentagrophytes 9533 after 18 to 24 hrs by twofold broth dilution method. It counts as functional.
In assay [23] the test system is Candida albicans. In words: Antifungal activity against Candida albicans 44506 in RPMI-1640 medium after 24 to 48 hrs. It counts as functional. A digest of the protocol: as §4
Assay [24] concerns Candida albicans. In words: Antifungal activity against Candida albicans 44506 in RPMI-1640 medium of pH 7.2 after 7 days by agar dilution method. It counts as functional. Particulars: Candida albicans, 44506, 168 h.
Another assay has as its system Trichosporon beigelii. In words: Antifungal activity against Trichosporon beigelii 28592 after 18 to 24 hrs by twofold broth dilution method. It counts as functional.
Assay [25] deals with Cryptococcus neoformans. In words: Antifungal activity against Cryptococcus neoformans 32045 after 24 to 48 hrs. Format: functional. A digest of the protocol: as §4
In the next assay the test system is Sporothrix schenckii. In words: Antifungal activity against Sporothrix schenckii 14284 after 18 to 24 hrs by twofold broth dilution method. It counts as functional.

For `O=C1c2nccc(O)c2-c2nc3ccccc3c3ccnc1c23` [MERIDINE], the MIC against Nannizzia gypsea turned out to be 25 µg/mL (≈ 83.5 µM); against Candida albicans [1] it was 0.31 µg/mL (≈ 1.04 µM); with Candida albicans [2], 0.2 µg/mL (≈ 0.668 µM); with Candida albicans [3], 3.1 µg/mL (≈ 10.4 µM); against Candida albicans [4], 2.5 µg/mL (≈ 8.35 µM); with Candida albicans [5], 0.31 µg/mL (≈ 1.04 µM). In addition, the MIC with Candida albicans [6] is 2.5 µg/mL (≈ 8.35 µM); with Candida albicans [7] it was 2.5 µg/mL (≈ 8.35 µM); against Candida albicans [8], 1.2 µg/mL (≈ 4.01 µM); against Candida albicans [9] it was 1.2 µg/mL (≈ 4.01 µM); against Candida albicans [11], 0.62 µg/mL (≈ 2.07 µM); against Candida albicans [12] it was 1.2 µg/mL (≈ 4.01 µM). The MIC is 1.6 µg/mL (≈ 5.35 µM) with Epidermophyton floccosum; 0.31 µg/mL (≈ 1.04 µM) in the assay with Candida albicans [13]; 0.62 µg/mL (≈ 2.07 µM) in the assay on Candida albicans [14]; 3.1 µg/mL (≈ 10.4 µM) against Bacillus subtilis; 2.5 µg/mL (≈ 8.35 µM) in the assay with Candida albicans [19]; 0.8 µg/mL (≈ 2.67 µM) with Cryptococcus neoformans [20]. Besides, the MIC in [21] was above 25 µg/mL; in assay [22], 6.2 µg/mL (≈ 20.7 µM); against Candida albicans [24], 0.31 µg/mL (≈ 1.04 µM); in the assay with Trichosporon beigelii, above 25 µg/mL; with Sporothrix schenckii, above 25 µg/mL. Further, the outcome with Escherichia coli and with Pseudomonas aeruginosa was inactive. Moreover, the IC50 was above 100 µg/mL in the assay with Candida albicans [10], above 100 µg/mL with Candida albicans [16], 50 µg/mL (≈ 167 µM) in the assay with Candida albicans [17] and 1 µg/mL (≈ 3.34 µM) in the assay on Candida albicans [18]. The MFC in the assay on Candida albicans [15] stood at 3.1 µg/mL (≈ 10.4 µM); against Candida albicans [23] it was 0.2 µg/mL (≈ 0.668 µM); against Cryptococcus neoformans [25] it was 6.2 µg/mL (≈ 20.7 µM).
On to `CC(=O)N1CCN(c2ccc(OCC3COC(Cn4ccnc4)(c4ccc(Cl)cc4Cl)O3)cc2)CC1` (centres undefined) [KETOCONAZOLE], for which the MIC in the assay with Candida albicans [2] was 0.008 µg/mL (≈ 0.0151 µM); against Candida albicans [3], 0.062 µg/mL (≈ 0.117 µM).
Turning to `CN(CC[C@H](N)CC(=O)N[C@H]1C=C[C@H](n2ccc(N)nc2=O)O[C@@H]1C(=O)O)C(=N)N` [BLASTICIDIN_S], the IC50 was above 100 µg/mL in the assay with Candida albicans [10], above 100 µg/mL with Candida albicans [16], 6 µg/mL (≈ 14.2 µM) with Candida albicans [17] and above 100 µg/mL in the assay with Candida albicans [18].
As to `Clc1ccc(COC(Cn2ccnc2)c2ccc(Cl)cc2Cl)c(Cl)c1` (centres undefined) [MICONAZOLE], the values for the minimal inhibitory concentration (MIC) in the assay on Candida albicans [2] and with Candida albicans [3] were 0.03 µg/mL (≈ 0.0721 µM) and 25 µg/mL (≈ 60.1 µM), respectively.
As to `Nc1nc(=O)[nH]cc1F` [FLUCYTOSINE], the IC50 in the assay on Candida albicans [10] was above 100 µg/mL; in the assay on Candida albicans [16], above 100 µg/mL; in the assay on Candida albicans [17] it was above 100 µg/mL; in the assay with Candida albicans [18] it was 6 µg/mL (≈ 46.5 µM).

Broadly, the MIC is the smallest concentration in the dilution series that meets the test's criterion for growth inhibition. Low values mean greater potency, high ones weaker potency. Broadly, the IC50 is the point on the concentration scale where inhibition reaches its midpoint. Broadly, the MFC is the lowest tested concentration that kills the fungus rather than only halting it.
